Experiments:
[1] = Concentration required to reduce cell survival to 10% of controls using V-79 cells in the clonogenic assay, in aerobic conditions; format: functional; conditions: Cricetulus griseus, V79
In short: (§1)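 V-79 cells (500 000 per bottle) grown 20 h in MEM with 10% FBS. Hypoxic set gassed 2 h at 37 °C with humidified 95% N2/5% CO2. Drug in ethanol/water or DMF injected through septa. Exposure 3 h under air or hypoxia. Cells trypsinised, counted by trypan blue, 500 plated in triplicate for 6–8 days. Colonies stained with crystal violet, survival relative to solvent control.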

[2] = Hypoxic selectivity expressed as the ratio of IC50 values in air and nitrogen; format: functional
[3] = Concentration required to reduce cell survival to 10% of controls using V-79 cells in the clonogenic assay, in anaerobic conditions (hypoxic conditions); format: functional; conditions: Cricetulus griseus, V79; in short: as §1
[4] = Concentration of drug required to reduce V-79 cell survival to 50% of controls in a SRB assay; format: functional, cell-based; conditions: Cricetulus griseus, V79
In short: (§2)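 V-79 cells (about 7 × 10³ per 100 μL) preincubated 24 h, then exposed to drug for 3 h under oxic conditions. Washed 5× with HBSS and grown 48 h more. Fixed with TCA and stained with SRB. Bound dye dissolved in 10 mM Tris, spotted on TLC and read by video densitometry. IC50 is the mean of triplicates in one experiment. Ratio is IC50 of sulfide over sulfoxide or sulfone.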

[5] = Hypoxia-selective cytotoxicity required to reduce cell survival to 10% of controls using V-79 cells in the clonogenic assay, with N2; format: functional; conditions: Cricetulus griseus, V79; in short: as §1
[6] = Hypoxia-selective cytotoxicity required to reduce cell survival to 10% of controls using V-79 cells in the clonogenic assay, with air; format: functional; conditions: Cricetulus griseus, V79; in short: as §1
[7] = Relative cytotoxicity is expressed as the ratio of the IC50 values of the corresponding sulfide to sulfoxide or to sulfone; format: functional, Cricetulus griseus; in short: as §2
Rattus norvegicus [8] = organism: Rattus norvegicus; assay: Bioreduction experiment was conducted by incubation of the sulfoxides with rat liver S-9 fractions in anaerobic conditions (N2, without cofactors); format: functional; design: concentration or dose not given beside the values
In short: (§3)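 Rat liver S-9 fraction incubated with sulfoxide at 37 °C for 30 min with shaking. Aerobic vials were left open to air. Anaerobic vials were purged with N2 for 10 min before the compound was injected. Cofactor was NADPH, benzaldehyde, 2-hydroxypyrimidine or acetaldehyde, or none. Controls were boiled S-9 and S-9 without cofactors. For menadione, S-9 was preincubated aerobically with 1 equiv for 30 min, then benzaldehyde was added. Sulfide or sulfone was measured by HPLC or TLC densitometry.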

Rattus norvegicus [9] = organism: Rattus norvegicus; assay: Bioreduction experiment was conducted by incubation of the sulfoxides with rat liver S-9 fractions in anaerobic conditions N2); format: functional; in short: as §3
Rattus norvegicus [10] = organism: Rattus norvegicus; assay: Reduction potential (SCE) determined by differential pulse polarography of the sulfoxides […]; format: functional
Rattus norvegicus [11] = organism: Rattus norvegicus; assay: Bioreduction experiment was conducted by incubation of the sulfoxides with rat liver S-9 fractions in aerobic conditions (N2, 2-hydroxypyrimidine); format: functional; in short: as §3
Rattus norvegicus [12] = organism: Rattus norvegicus; assay: Bioreduction experiment was conducted by incubation of the sulfoxides with rat liver S-9 fractions in aerobic conditions (N2, NADPH); format: functional; in short: as §3
Rattus norvegicus [13] = organism: Rattus norvegicus; assay: Bioreduction experiment was conducted by incubation of the sulfoxides with rat liver S-9 fractions in aerobic conditions (N2, acetaldehyde); format: functional; in short: as §3
Rattus norvegicus [14] = organism: Rattus norvegicus; assay: Bioreduction experiment was conducted by incubation of the sulfoxides with rat liver S-9 fractions in aerobic conditions (N2, menadione); format: functional; in short: as §3
Rattus norvegicus [15] = organism: Rattus norvegicus; assay: Bioreduction experiment was conducted by incubation of the sulfoxides with rat liver S-9 fractions in aerobic conditions (air, NADPH); format: functional; in short: as §3
Rattus norvegicus [16] = organism: Rattus norvegicus; assay: Bioreduction experiment was conducted by incubation of the sulfoxides with rat liver S-9 fractions in aerobic conditions (air, benzaldehyde); format: functional; in short: as §3
Rattus norvegicus [17] = organism: Rattus norvegicus; assay: Bioreduction experiment was conducted by incubation of the sulfoxides with rat liver S-9 fractions in aerobic conditions (air, control); format: functional; in short: as §3
Rattus norvegicus [18] = organism: Rattus norvegicus; assay: Bioreduction experiment was conducted by incubation of the sulfoxides with rat liver S-9 fractions in aerobic conditions (air, without cofactors); format: functional; in short: as §3
Rattus norvegicus [19] = organism: Rattus norvegicus; assay: Bioreduction experiment was conducted by incubation of the sulfoxides with rat liver S-9 fractions in anaerobic conditions (N2, benzaldehyde); format: functional; design: concentration or dose not given beside the values; in short: as §3
Rattus norvegicus [20] = organism: Rattus norvegicus; assay: Bioreduction experiment was conducted by incubation of the sulfoxides with rat liver S-9 fractions under aerobic(air) without cofactors; format: functional
In short: (§4)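 Rat liver S-9 incubated with sulfoxide for 30 min at 37 °C, in open vials (air) or in vials purged with N2 for 10 min before dosing. Cofactor was NADPH, NADH, benzaldehyde, 2-hydroxypyrimidine or acetaldehyde. Controls were boiled S-9 or no cofactor. Menadione arm: 30 min aerobic preincubation with 1 equiv, then benzaldehyde. Stopped with CH2Cl2. Sulfide quantified by TLC densitometry as % of sulfoxide. Three experiments, same S-9 batch.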

Rattus norvegicus [21] = organism: Rattus norvegicus; assay: Bioreduction experiment was conducted by incubation of the sulfoxides with rat liver S-9 fractions under anaerobic (N2) in the presence of 2-hydroxypyrimidine; format: functional; in short: as §4
Rattus norvegicus [22] = organism: Rattus norvegicus; assay: Bioreduction experiment was conducted by incubation of the sulfoxides with rat liver S-9 fractions under anaerobic (N2) in the presence of NADH; format: functional; in short: as §4
Rattus norvegicus [23] = organism: Rattus norvegicus; assay: Bioreduction experiment was conducted by incubation of the sulfoxides with rat liver S-9 fractions under anaerobic (N2) in the presence of NADPH; format: functional; in short: as §4
Rattus norvegicus [24] = organism: Rattus norvegicus; assay: Bioreduction experiment was conducted by incubation of the sulfoxides with rat liver S-9 fractions under anaerobic (N2) in the presence of acetaldehyde; format: functional; in short: as §4
Rattus norvegicus [25] = organism: Rattus norvegicus; assay: Bioreduction experiment was conducted by incubation of the sulfoxides with rat liver S-9 fractions under anaerobic (N2) with conditions boiled S-9 fractions; format: functional; in short: as §4
Rattus norvegicus [26] = organism: Rattus norvegicus; assay: Bioreduction experiment was conducted by incubation of the sulfoxides with rat liver S-9 fractions under anaerobic (N2) without cofactors; format: functional; in short: as §4
Rattus norvegicus [27] = organism: Rattus norvegicus; assay: Bioreduction experiment was conducted by incubation of the sulfoxides with rat liver S-9 fractions under aerobic(air) in the presence of NADPH; format: functional; in short: as §4
Rattus norvegicus [28] = organism: Rattus norvegicus; assay: Bioreduction experiment was conducted by incubation of the sulfoxides with rat liver S-9 fractions under aerobic(air) in the presence of benzaldehyde; format: functional; in short: as §4
Rattus norvegicus [29] = organism: Rattus norvegicus; assay: Bioreduction experiment was conducted by incubation of the sulfoxides with rat liver S-9 fractions under aerobic(air) in the presence of were NADH; format: functional; in short: as §4
Rattus norvegicus [30] = organism: Rattus norvegicus; assay: Bioreduction experiment was conducted by incubation of the sulfoxides with rat liver S-9 fractions under aerobic(air) with conditions boiled S-9 fractions; format: functional; in short: as §4
Rattus norvegicus [31] = organism: Rattus norvegicus; assay: Bioreduction experiment was conducted by incubation of the sulfoxides with rat liver S-9 fractions under anaerobic (N2) in the presence of menadione; format: functional; in short: as §4
Rattus norvegicus [32] = organism: Rattus norvegicus; assay: Bioreduction experiment was conducted by incubation of the sulfoxides with rat liver S-9 fractions in aerobic conditions(N2, 2-hydroxypyrimidine); format: functional; in short: as §3
Rattus norvegicus [33] = organism: Rattus norvegicus; assay: Bioreduction experiment was conducted by incubation of the sulfoxides with rat liver S-9 fractions in aerobic conditions(N2, NADPH); format: functional; in short: as §3
Rattus norvegicus [34] = organism: Rattus norvegicus; assay: Bioreduction experiment was conducted by incubation of the sulfoxides with rat liver S-9 fractions in aerobic conditions(N2, acetaldehyde); format: functional; in short: as §3
Rattus norvegicus [35] = organism: Rattus norvegicus; assay: Bioreduction experiment was conducted by incubation of the sulfoxides with rat liver S-9 fractions in aerobic conditions(N2, menadione); format: functional; in short: as §3
Rattus norvegicus [36] = organism: Rattus norvegicus; assay: Bioreduction experiment was conducted by incubation of the sulfoxides with rat liver S-9 fractions in aerobic conditions(air, NADPH); format: functional; in short: as §3
Rattus norvegicus [37] = organism: Rattus norvegicus; assay: Bioreduction experiment was conducted by incubation of the sulfoxides with rat liver S-9 fractions in aerobic conditions(air, benzaldehyde); format: functional; in short: as §3
Rattus norvegicus [38] = organism: Rattus norvegicus; assay: Bioreduction experiment was conducted by incubation of the sulfoxides with rat liver S-9 fractions in aerobic conditions(air, control); format: functional; in short: as §3
Rattus norvegicus [39] = organism: Rattus norvegicus; assay: Bioreduction experiment was conducted by incubation of the sulfoxides with rat liver S-9 fractions in aerobic conditions(air, without cofactors); format: functional; in short: as §3
Rattus norvegicus [40] = organism: Rattus norvegicus; assay: Bioreduction experiment was conducted by incubation of the sulfoxides with rat liver S-9 fractions in anaerobic conditions (N2); format: functional; in short: as §3
Rattus norvegicus [41] = organism: Rattus norvegicus; assay: Bioreduction experiment was conducted by incubation of the sulfoxides with rat liver S-9 fractions in anaerobic conditions(N2, without cofactors); format: functional; in short: as §3
Rattus norvegicus [42] = organism: Rattus norvegicus; assay: Bioreduction experiment was conducted by incubation of the sulfoxides with rat liver S-9 fractions in anaerobic conditions(N2, benzaldehyde); format: functional; in short: as §3

SMILES: [O-][S+](c1ccccc1)c1ccc(N(CCCl)CCCl)cc1 (stereo not drawn)
- IC90 [1]: 2010 µM
- Selectivity [2]: 11
- IC90 [3]: 189 µM

SMILES: Nc1ccc([S+]([O-])c2ccc(N(CCCl)CCCl)cc2)cc1 (stereo not drawn)
- IC50 [4]: 30 µM
- IC90 [5]: 185 µM
- IC90 [6]: 2800 µM
- Cytotoxicity [7]: 0.08
- Bioreduction (Rattus norvegicus [8]): 0%
- Bioreduction (Rattus norvegicus [9]): 0%
- Selectivity [2]: 15
- E (Rattus norvegicus [10]): 2.55 -V
- Bioreduction (Rattus norvegicus [11]): 4.5%
- Bioreduction (Rattus norvegicus [12]): 0.37%
- Bioreduction (Rattus norvegicus [13]): 4.42%
- Bioreduction (Rattus norvegicus [14]): 0%
- Bioreduction (Rattus norvegicus [15]): 0 nmol/mg
- Bioreduction (Rattus norvegicus [16]): 0%
- Bioreduction (Rattus norvegicus [17]): 0%
- Bioreduction (Rattus norvegicus [18]): 0%
- Bioreduction (Rattus norvegicus [19]): 5%
- Bioreduction (Rattus norvegicus [20]): 1.14%
- Bioreduction (Rattus norvegicus [21]): 8.5%
- Bioreduction (Rattus norvegicus [22]): 9%
- Bioreduction (Rattus norvegicus [23]): 42.1%
- Bioreduction (Rattus norvegicus [24]): 12.92%
- Bioreduction (Rattus norvegicus [25]): 0%
- Bioreduction (Rattus norvegicus [26]): 1.75%
- Bioreduction (Rattus norvegicus [27]): 16%
- Bioreduction (Rattus norvegicus [28]): 1.05%
- Bioreduction (Rattus norvegicus [29]): 9.75%
- Bioreduction (Rattus norvegicus [30]): 0%
- Bioreduction (Rattus norvegicus [31]): 1.6%

SMILES: Cl.[O-][S+](c1ccc(Nc2c3ccccc3nc3ccccc23)cc1)c1ccc(N(CCCl)CCCl)cc1 (stereo not drawn)
- IC50 [4]: 26.2 µM
- IC90 [5]: 180 µM
- IC90 [6]: 4950 µM
- Cytotoxicity [7]: 0.07
- Selectivity [2]: 27
- E (Rattus norvegicus [10]): 2.63 -V
- Bioreduction (Rattus norvegicus [32]): 1.34%
- Bioreduction (Rattus norvegicus [33]): 1.37%
- Bioreduction (Rattus norvegicus [34]): 1.79%
- Bioreduction (Rattus norvegicus [35]): 1.07%
- Bioreduction (Rattus norvegicus [36]): 0%
- Bioreduction (Rattus norvegicus [37]): 0%
- Bioreduction (Rattus norvegicus [38]): 0%
- Bioreduction (Rattus norvegicus [39]): 0%
- Bioreduction (Rattus norvegicus [40]): 0%
- Bioreduction (Rattus norvegicus [41]): 1.29%
- Bioreduction (Rattus norvegicus [42]): 2.28%

SMILES: C[S+]([O-])c1ccccc1 (stereo not drawn) [METHYLPHENYLSULFOXIDE]
- Bioreduction (Rattus norvegicus [8]): 0%
- Bioreduction (Rattus norvegicus [9]): 0%
- E (Rattus norvegicus [10]): 2.4 -V
- Bioreduction (Rattus norvegicus [19]): 10.2%

Source: ChEMBL document CHEMBL1133503 (J Med Chem, 2000)
